From PubChem BioAssay
RanGTP-Impb inh – inhibitors of RanGTP-importin-beta interaction, primary screen, biochemical, FRET, CFP-Ran, YFP-importin-beta, homogeneous; Ran GTPase (GTP-bound) - importin-beta complex; cell-free CFP-Ran/YFP-importin-beta FRET ratio; 300,000 compounds, 1.1% hits; inhibition, % (no concentration beside the values); AID 2216, 2009;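 active = more than half of the replicate wells show a fall in the fluorescence ratio signal beyond about 16%, limit read from the data, passing the limit was not always enough; inconclusive = exactly half of the replicate wells pass the set limit; inactive = fewer than half of replicates pass the limit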;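 also: 0% = DMSO wells and 100% = Ran loaded with GDP instead of GTP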
Runt-CBFb FRET – inhibitors of RUNX1 Runt–CBFb binding, primary screen, biochemical, FRET, Cerulean-Runt, Venus-CBFb, uHTS | Runt-related transcription factor 1 (Homo sapiens) + Core-binding factor subunit beta … | inhibition, % at 20 µM | 220,000 compounds, 0.46% hits | Cerulean-Runt/Venus-CBFb FRET ratio 530/480, 1 h;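 active = inhibition over about 50% at 20 µM in the single-dose screen, limit read from the data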;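 also: 0% = DMSO wells and 100% = excess unlabeled CBFb competitor control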
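test system = Cerulean-Runt domain fusion protein, energy donor | probe or stimulus = Venus-CBFb binding partner, 100 nM | incubation = two 1 h room-temperature incubations shielded from light | detection = fluorescence energy transfer, 422 nm excitation, 530/480 nm emission | measure = loss of energy transfer signal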
Runt-SMMHC FRET – inhibitors of RUNX1 Runt–CBFb-SMMHC binding, primary screen, biochemical, FRET, Cerulean-Runt, Venus-CBFb-SMMHC, uHTS | Runt-related transcription factor 1 (Homo sapiens) + Core-binding factor subunit beta … | Cerulean-Runt/Venus-CBFb-SMMHC FRET ratio 530/480, 1 h | inhibition, % at 20 µM | 220,000 compounds, 0.74% hits | AID 1434, 2008;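 active = mean inhibition across duplicate retests at 20 µM reaching about 50%, limit read from the data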;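 also: 0% = DMSO wells and 100% = wells with excess untagged CBFb-SMMHC; inhibitors lower the FRET ratio by blocking Runt binding to CBFb-SMMHC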
Hck-Nef inh – inhibitors of Nef-activated human Hck kinase, primary screen, biochemical, Z-Lyte FRET, 384-well, Hck-YEEI; Tyrosine-protein kinase HCK (Homo sapiens), P08631; Recombinant Hck-YEEI plus Nef, Z-Lyte FRET kinase assay; inhibition, % at 20 µM; 220,000 compounds, 0.68% hits;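 active = Hck-Nef kinase inhibition above about 50%, limit read from the data; inactive = inhibition below that limit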;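 also: 0% = DMSO with Hck plus Nef and 100% = Hck alone without Nef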
Target sequence (P08631 whole entry, looked up): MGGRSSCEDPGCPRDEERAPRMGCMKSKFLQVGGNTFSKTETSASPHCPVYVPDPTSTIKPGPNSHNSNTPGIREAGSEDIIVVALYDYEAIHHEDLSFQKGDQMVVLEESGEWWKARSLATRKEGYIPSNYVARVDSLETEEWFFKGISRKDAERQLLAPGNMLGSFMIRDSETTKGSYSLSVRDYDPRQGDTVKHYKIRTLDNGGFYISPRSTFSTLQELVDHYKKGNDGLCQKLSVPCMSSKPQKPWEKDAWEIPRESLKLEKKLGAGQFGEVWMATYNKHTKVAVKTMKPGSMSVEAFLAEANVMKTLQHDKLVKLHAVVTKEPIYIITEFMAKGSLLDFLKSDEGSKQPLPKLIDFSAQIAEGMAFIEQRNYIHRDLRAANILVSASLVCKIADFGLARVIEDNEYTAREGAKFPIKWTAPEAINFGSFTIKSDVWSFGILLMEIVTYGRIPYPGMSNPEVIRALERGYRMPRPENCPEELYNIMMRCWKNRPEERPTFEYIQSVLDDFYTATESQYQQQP
Hck Nef conf – retest of Hck:Nef kinase inhibitor hits, confirmation, biochemical, Z-Lyte FRET, 384-well, p-Tyr peptide counterscreen; shares compounds with Hck-Nef inh; 1,300 compounds, 28% hits; calls only at 10 µM; Recombinant Hck-YEEI:Nef, Z-Lyte FRET kinase assay;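 active = average inhibition of at least 50%, with Z-scores no higher than 3 in both the phospho-tyrosine peptide and fluorescence counterscreens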
Active calls of the source: *; i = inactive; ? = inconclusive; . = not tested or not shown; + = active, no number. Rows were chosen to be rich in hits. Some 1.8% of all compounds tested hit in one or more screens of this group.

SMILES	RanGTP-Impb inh	Runt-CBFb FRET	Runt-SMMHC FRET	Hck-Nef inh	Hck Nef conf
COc1ccc(C)cc1NC(=O)Nc1cnccn1	0	0	4	102*	+
COc1ccc(OC)c(CCNC(=O)Cn2nc(C)c3c(C)n(-c4ccccc4)nc3c2=O)c1	3	.	.	.	.
COc1ccc(C(=O)N/C(=C\c2ccccc2)C(=O)NC(CC(C)C)C(=O)O)cc1 (configuration not stated)	?	6	8	60*	i
CSc1nc(SCC(N)=O)c2c3c(sc2n1)CN(C)CC3	3	-2	-4	1	.
CCOc1cc(/C=C(/C#N)c2ccc(F)cc2)ccc1OCc1ccc(C(=O)O)o1	-1	-1	-4	27	.
COc1cc(/C=N/N2CCN(C3c4ccccc4-c4ccccc43)CC2)cc(OC)c1O	1	50	56*	2	.
COc1cccc(N2CC(O)Cn3c2nc2c3c(=O)[nH]c(=O)n2C)c1 (configuration not stated)	5	.	.	.	.
CCCCn1c(=O)cc(N2CCOCC2)[nH]c1=O	1	0	0	0	.
CCc1cc2c3c(c(=O)oc2cc1OC(C)C(=O)O)CCCC3 (configuration not stated)	-1	.	.	.	.
CC(C)n1cnc2cc(NCc3ccco3)ccc21	-2	5	3	79*	i
CC(/C=N/n1c(COc2ccccc2)n[nH]c1=S)=C\c1ccco1	4	15	8	50*	i
O=C(Cn1c(O)c(/C=C2\C=Nc3ccc(Br)cc32)sc1=O)N1CCCC1	0	-14	-19	76*	i
CCN(C(=O)c1ccc(S(=O)(=O)N(C)C)cc1)C(C)C(=O)Nc1ccc(C)cc1 (configuration not stated)	3	.	.	.	.
S=c1[nH]nc(-c2ccccn2)n1/N=C/c1ccc(Cl)c(Cl)c1	5	13	5	2	.
O=C(O)CC1S/C(=N/N=C/c2ccc(-c3ccc(Cl)c([N+](=O)[O-])c3)o2)NC1=O (configuration not stated)	4	38	24	119*	i
COc1ccccc1CN(Cc1nc2ccccc2c(=O)[nH]1)S(=O)(=O)c1ccc2ccccc2c1	7	0	-2	110*	i
O=C(CCCOc1ccc(Cl)cc1Cl)NCCCn1ccnc1	0	2	2	26	.
COc1ccc(/C=N/Nc2nc(-c3ccc(C)cc3)c(NC(C)=O)s2)cc1	-2	1	-3	83*	i
Cc1ccc(/C=C2\Sc3ccccc3C2=O)s1	-2	-8	-16	0	.
Cc1sc(NC(=O)COc2ccccc2)c(C#N)c1-c1ccccc1	1	1	0	1	.
Cc1ccc(NC(=O)c2cc(-c3ccco3)nc3ccccc23)cc1S(=O)(=O)N1CCOCC1	2	-1	-25	69*	+
CC(C)C(C(=O)O)N1C(=O)/C(=C/C=C/c2ccco2)SC1=S (configuration not stated)	-5	24	12	83*	i
CCOC(=O)C1=C(N)Oc2ccc3ccccc3c2C1c1ccc(O)cc1 (configuration not stated)	5	.	.	.	.
CC(C)Sc1nc2sc(-c3ccccc3)cc2c(=O)n1N	.	1	-1	0	.
CCOC(=O)c1c(NC(=O)c2cc(-c3ccc(Cl)s3)nc3ccccc23)sc(C(N)=O)c1C	-3	-25	-38	66*	i
SMILES	RanGTP-Impb inh	Runt-CBFb FRET	Runt-SMMHC FRET	Hck-Nef inh	Hck Nef conf
O=C(N/N=C/c1ccncc1)c1ccc(NC(=O)c2ccc(Cl)cc2)cc1	.	-3	-7	58*	i
O=C(Nc1c[nH]c(=O)[nH]c1=O)c1ccc2c(c1)C(=O)N(c1cccc([N+](=O)[O-])c1)C2=O	7	-2	-8	94*	+
Cc1ccc(C(=O)N/C(=C\c2ccco2)C(=O)NCCN2CCOCC2)cc1C	5	.	.	.	.
C=CCOC(=O)C1=C(C)NC(SCC(=O)NC(=O)OCC)=C(C#N)C1c1cccnc1 (configuration not stated)	-4	-1	-1	50*	i
COc1ccc(NC(=O)c2cccc(N3C(=O)c4ccc(C(=O)Nc5ccc(OC)c(O)c5)cc4C3=O)c2)cc1O	-1	.	.	.	.
CCc1nnc(NS(=O)(=O)c2ccc(NC(=S)NC(=O)/C=C/c3ccccc3)cc2)s1	-3	-4	-3	5	.
O=C(OCC(=O)N1CCCc2ccccc21)c1c(F)cccc1F	3	.	.	.	.
COc1ccc(CNC(=O)CN2C(=O)COc3ccc(S(=O)(=O)N4CCCC4)cc32)cc1	2	.	.	.	.
COc1ccc(Nc2nc3ccc(OC)cc3s2)cc1	2	-1	-5	11	.
C=CCOc1ccc(Br)cc1/C=C1/SC(=Nc2ccc(C(=O)O)cc2)NC1=O	.	-10	-7	59*	+
COc1cc2ncnc(NCc3ccco3)c2cc1OC	?	-1	2	53*	i
Cc1cc(O)ccc1Nc1nc(-c2sc(N)nc2C)cs1	0	16	4	62*	+
O=C1COc2ccc(-c3csc(NCCc4ccccc4)n3)cc2N1	-2	8	6	128*	+
Fc1ccc(N2N=C(c3cccs3)CC2c2ccccc2)cc1 (configuration not stated)	2	59*	91*	56*	i
CN(Cc1ccccc1)C(=O)c1ccc(NC(=O)c2ccccc2)cc1	3	.	.	.	.
NCCCCCC(=O)N/N=C/c1coc2ccccc2c1=O	?	1	0	84*	+
CCn1nc(NC(=O)C(C)C)c2cc3ccc(C)cc3nc21	8	.	.	.	.
N#CC1=C(N)N2C(=C(C#N)C1c1ccccc1)Sc1ccccc12 (configuration not stated)	?	-60	-69	2	.
CCCCN(C(=O)Cn1ncc(Cl)c(Cl)c1=O)c1c(N)n(CC(C)C)c(=O)[nH]c1=O	2	2	6	66*	+
CN1CCN(C(=S)c2ccc(N(C)C)cc2)CC1	7	48	41	-29	.
N#CC1=C(N)SC(N)=C(C#N)C1CCc1ccccc1	?	26	39	5	.
O=C(O)c1ccc(NNC(=S)Nc2cc(C(F)(F)F)ccc2Cl)cc1	6	.	.	.	.
